Measured values published in ChEMBL document CHEMBL1143463, “Potential antitumor agents: flavones and their derivatives from Linaria reflexa Desf” (Bioorg Med Chem Lett, 2005).
pIC50: −log10 of the molar value.

Experiments:
ACHN = assay: In vitro inhibitory concentration against renal adenocarcinoma cell line (ACHN) in the presence of taxol; format: functional, cell-based; conditions: Homo sapiens
Summary of the method: (§1)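 Cell lines grown in RPMI 1640 with 10% FBS, 1% L-glutamine and 1% penicillin/streptomycin at 37 °C in 5% CO2. Seeded at 2–5 × 10^4 cells/well and left 24 h, then exposed 48 h to serial dilutions at final 0.25–50 (DMSO vehicle), six replicates. Cells fixed with cold TCA, stained with SRB, and read at 564 nm. IC50 taken from % inhibition curves, three experiments, mean ± SD.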

HepG2 = assay: In vitro inhibitory concentration against human hepatocellular carcinoma HepG-2 cells in the presence of vinblastine sulfate salt; format: functional, cell-based
Summary of the method: (§2)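 Cultured in DMEM with 10% FBS, 1% L-glutamine and 1% penicillin/streptomycin at 37 °C in 5% CO2. After 24 h attachment at 2–5 × 10^4 cells/well, cells were treated 48 h with serial dilutions at final 0.25–50 in DMSO-containing medium, six replicates. Survival measured by SRB staining of TCA-fixed cells at 564 nm against untreated control. IC50 from dose–response curves; three experiments, mean ± SD.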

Caco-2 = assay: In vitro inhibitory concentration against human colorectal adenocarcinoma Caco-2 cells in the presence of vinblastine sulfate salt; format: functional, cell-based; summary of the method: as §2
COR-L23 = assay: In vitro inhibitory concentration against human carcinoma COR-L23 cells in the presence of vinblastine sulfate salt; format: functional, cell-based; summary of the method: as §1
MRC5 = assay: In vitro inhibitory concentration against human fetal lung MRC-5 cell line in the presence of vinblastine sulfate salt; format: functional, cell-based; summary of the method: as §2
[1] = In vitro inhibitory concentration against human amelanotic melanoma cell line (C32) in the presence of vinblastine sulfate salt; format: functional; summary of the method: as §1

| pIC50 (ACHN) | pIC50 (HepG2) | pIC50 (Caco-2) | pIC50 (COR-L23) | pIC50 [1] | SMILES | pIC50 (MRC5) |
| --- | --- | --- | --- | --- | --- | --- |
| 4.77 | 4.96 | 4.85 | 4.98 | 4.67 | COc1ccc(-c2cc(=O)c3c(O)c(OC)c(O[C@@H]4OC(CO[C@@H]5OC(C)[C@H](O)[C@H](OC(C)=O)C5O)[C@@H](O)[C@H](O)C4O)cc3o2)cc1 (some centres undefined) | < 4.12 |
| 4.95 | 4.63 | 5.10 | 5.29 | 4.90 | COc1ccc(-c2cc(=O)c3c(O)c(OC)c(O[C@@H]4OC(CO[C@@H]5OC(C)[C@H](OC(C)=O)[C@H](O)C5O)[C@@H](O)C(O)[C@@H]4O)cc3o2)cc1 (some centres undefined) | < 4.12 |
| < 3.86 | < 3.86 | < 3.86 | < 3.86 | < 3.86 | C[C@]12O[C@H]1[C@@H](O)[C@]1(O)C=CO[C@@H](O[C@@H]3O[C@H](CO)[C@@H](O)[C@H](O)[C@H]3O)[C@@H]12 [ANTIRRHINOSIDE] | < 3.86 |
| 4.86 | 4.79 | 5.07 | 5.18 | 4.93 | COc1ccc(-c2cc(=O)c3c(O)c(OC)c(O[C@@H]4OC(CO[C@@H]5OC(C)[C@H](O)[C@H](O)C5OC(C)=O)[C@@H](O)[C@H](O)C4O)cc3o2)cc1 (some centres undefined) [ISOLINARIIN A] | < 4.12 |
| – | – | – | – | 5.15 | COc1ccc(-c2cc(=O)c3c(O)c(OC)c(O)cc3o2)cc1 [PECTOLINARIGENIN] | < 3.80 |
| – | 4.85 | – | – | 5.14 | COc1ccc(-c2cc(=O)c3c(O)c(OC)c(O[C@@H]4O[C@H](CO[C@@H]5O[C@@H](C)[C@H](O)[C@@H](O)[C@H]5O)[C@@H](O)[C@H](O)[C@H]4O)cc3o2)cc1 [PECTOLINARIN] | < 4.10 |
